{
  "source": "ChEMBL document CHEMBL1124490",
  "about": "“Hybrid molecules: growth inhibition of Leishmania donovani promastigotes by thiosemicarbazones of 3-carboxy-beta-carbolines” (J Med Chem, 1989)",
  "format_in_all_cases": "functional",
  "key": {"[1]": {"assay": "Concentration of compound provoking 50% inhibition on growth of Leishmania donovani promastigotes", "conditions": "read-out: I50", "summary_of_the_method": "(§1)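 L. donovani LRC L-52 promastigotes were grown at 26 °C in 45% DMEM plus 45% RPMI 1640 (25 mM HEPES, pH 7.4) with 10% heat-inactivated FCS and antibiotics. Compound was added one day after seeding. Cells were counted by hemacytometer 3 days later, in duplicate flasks at two dilutions each, against untreated cultures. IC50 is the mean of five independent experiments.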"}, "[2]": {"test_system": "Leishmania donovani", "assay": "Concentration of compound provoking >99% irreversible after removal of drugs from culture medium inhibition on growth of Leishmania donovani promastigotes", "summary_of_the_method": "(§2)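 Strain LRC L-52 promastigotes were exposed to compound for 3 days at 26 °C in DMEM/RPMI 1640 (HEPES, pH 7.4) with 10% heat-inactivated FCS. Cells were then centrifuged, washed free of drug and resuspended in fresh medium. They were counted by hemacytometer after 3 more days. The value is the concentration giving >99% irreversible growth inhibition.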"}, "[3]": {"test_system": "Leishmania donovani", "assay": "Percent inhibition on the biosynthesis of RNA of promastigotes of Leishmania donovani at 37 uM concentration", "summary_of_the_method": "(§3)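 Promastigotes (5 x 10^6 cells/mL) were incubated with or without compound for 4 h, then pulsed for 1 h with a labelled precursor: [methyl-3H]thymidine 2.5 µCi/mL for DNA, [5-3H]uridine 2.5 µCi/mL for RNA, or [4,5-3H]leucine 5 µCi/mL for protein. Cells were washed in cold PBS and fractionated with TCA (cold-soluble pool, hot-soluble nucleic acid, insoluble protein). Protein was measured by Lowry.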"}, "[4]": {"test_system": "Leishmania donovani", "assay": "Percent inhibition on the biosynthesis of proteins of promastigotes of Leishmania donovani at 3.7 uM concentration", "summary_of_the_method": "as §3"}, "[5]": {"test_system": "Leishmania donovani", "assay": "Percent inhibition on the biosynthesis of DNA of promastigotes of Leishmania donovani at 37 uM concentration", "summary_of_the_method": "as §3"}, "[6]": {"test_system": "Leishmania donovani", "assay": "Percent inhibition on the biosynthesis of RNA of promastigotes of Leishmania donovani at 3.7 uM concentration", "summary_of_the_method": "as §3"}, "[7]": {"test_system": "Leishmania donovani", "assay": "Percent inhibition on the growth of the promastigotes of Leishmania donovani at 3.7 uM concentration"}, "[8]": {"test_system": "Leishmania donovani", "assay": "Percent inhibition on the biosynthesis of proteins of promastigotes of Leishmania donovani at 37 uM concentration", "summary_of_the_method": "as §3"}, "[9]": {"test_system": "Leishmania donovani", "assay": "Percent inhibition on the biosynthesis of DNA of promastigotes of Leishmania donovani at 3.7 uM concentration", "summary_of_the_method": "as §3"}, "[10]": {"test_system": "Leishmania donovani", "assay": "Percent inhibition on the growth of the promastigotes of Leishmania donovani at 37 uM concentration"}, "[11]": {"test_system": "Leishmania donovani", "assay": "Percent inhibition on the growth of the promastigotes of Leishmania donovani at 53 uM concentration"}, "[12]": {"assay": "Concentration of compound provoking 50% inhibition on growth of Leishmania donovani promastigotes multiplication", "conditions": "read-out: I50", "summary_of_the_method": "as §1"}, "[13]": {"test_system": "Leishmania donovani", "assay": "Percent inhibition on the biosynthesis of RNA of promastigotes of Leishmania donovani at 53 uM concentration", "summary_of_the_method": "as §3"}, "[14]": {"test_system": "Leishmania donovani", "assay": "Concentration of compound provoking >99% irreversible after removal of drugs from culture medium inhibition on growth of Leishmania donovani promastigotes multiplication", "summary_of_the_method": "as §2"}, "[15]": {"test_system": "Leishmania donovani", "assay": "Percent inhibition on the biosynthesis of proteins of promastigotes of Leishmania donovani at 26.6 uM concentration", "summary_of_the_method": "as §3"}, "[16]": {"test_system": "Leishmania donovani", "assay": "Percent inhibition on the biosynthesis of proteins of promastigotes of Leishmania donovani at 53 uM concentration", "summary_of_the_method": "as §3"}, "[17]": {"test_system": "Leishmania donovani", "assay": "Percent inhibition on the biosynthesis of DNA of promastigotes of Leishmania donovani at 26.6 uM concentration", "summary_of_the_method": "as §3"}, "[18]": {"test_system": "Leishmania donovani", "assay": "Percent inhibition on the growth of the promastigotes of Leishmania donovani at 26.6 uM concentration"}, "[19]": {"test_system": "Leishmania donovani", "assay": "Percent inhibition on the biosynthesis of RNA of promastigotes of Leishmania donovani at 26.6 uM concentration", "summary_of_the_method": "as §3"}, "[20]": {"test_system": "Leishmania donovani", "assay": "Percent inhibition on the biosynthesis of DNA of promastigotes of Leishmania donovani at 53 uM concentration", "summary_of_the_method": "as §3"}, "[21]": {"test_system": "Leishmania donovani", "assay": "Percent inhibition on the biosynthesis of DNA of promastigotes of Leishmania donovani at 5.25 uM concentration", "summary_of_the_method": "as §3"}, "[22]": {"test_system": "Leishmania donovani", "assay": "Percent inhibition on the biosynthesis of DNA of promastigotes of Leishmania donovani at 3.5 uM concentration", "summary_of_the_method": "as §3"}, "[23]": {"test_system": "Leishmania donovani", "assay": "Percent inhibition on the biosynthesis of RNA of promastigotes of Leishmania donovani at 5.25 uM concentration", "summary_of_the_method": "as §3"}, "[24]": {"test_system": "Leishmania donovani", "assay": "Percent inhibition on the biosynthesis of RNA of promastigotes of Leishmania donovani at 3.5 uM concentration", "summary_of_the_method": "as §3"}, "[25]": {"test_system": "Leishmania donovani", "assay": "Percent inhibition on the biosynthesis of proteins of promastigotes of Leishmania donovani at 3.5 uM concentration", "summary_of_the_method": "as §3"}, "[26]": {"test_system": "Leishmania donovani", "assay": "Percent inhibition on the biosynthesis of DNA of promastigotes of Leishmania donovani at 17.5 uM concentration", "summary_of_the_method": "as §3"}, "[27]": {"test_system": "Leishmania donovani", "assay": "Percent inhibition on the biosynthesis of proteins of promastigotes of Leishmania donovani at 17.5 uM concentration", "summary_of_the_method": "as §3"}, "[28]": {"test_system": "Leishmania donovani", "assay": "Percent inhibition on the biosynthesis of proteins of promastigotes of Leishmania donovani at 5.25 uM concentration", "summary_of_the_method": "as §3"}, "[29]": {"test_system": "Leishmania donovani", "assay": "Percent inhibition on the growth of the promastigotes of Leishmania donovani at 3.5 uM concentration"}, "[30]": {"test_system": "Leishmania donovani", "assay": "Percent inhibition on the growth of the promastigotes of Leishmania donovani at 17.5 uM concentration"}, "[31]": {"test_system": "Leishmania donovani", "assay": "Percent inhibition on the biosynthesis of RNA of promastigotes of Leishmania donovani at 17.5 uM concentration", "summary_of_the_method": "as §3"}},
  "data": [
    {"smiles": "COC(=O)c1cc2c(cn1)[nH]c1ccccc12", "note": "[BETA-CCM]", "values": [
      {"measurement": "IC50", "setting": "[1]", "result": "> 50", "unit": "µM"}
    ]},
    {"smiles": "N=C(N)c1ccc(OCCCCCOc2ccc(C(=N)N)cc2)cc1", "note": "[PENTAMIDINE]", "values": [
      {"measurement": "IC50", "setting": "[1]", "result": 0.56, "unit": "µM"},
      {"measurement": "concentration for >99% irreversible growth inhibition", "setting": "[2]", "result": 1.1, "unit": "µM"}
    ]},
    {"smiles": "CCOC(=O)c1cc2cc(/C=N/N=C(/N)S)[nH]cc-2n1", "values": [
      {"measurement": "IC50", "setting": "[1]", "result": "> 50", "unit": "µM"},
      {"measurement": "concentration for >99% irreversible growth inhibition", "setting": "[2]", "result": "> 75", "unit": "µM"}
    ]},
    {"smiles": "N/C(S)=N/N=C/c1cc2c3ccccc3nc-2c[nH]1", "values": [
      {"measurement": "IC50", "setting": "[1]", "result": 5, "unit": "µM"},
      {"measurement": "inhibition", "setting": "[3]", "result": 96, "unit": "%"},
      {"measurement": "inhibition", "setting": "[4]", "result": 7, "unit": "%"},
      {"measurement": "inhibition", "setting": "[5]", "result": 99.7, "unit": "%"},
      {"measurement": "inhibition", "setting": "[6]", "result": 34, "unit": "%"},
      {"measurement": "inhibition", "setting": "[7]", "result": 37, "unit": "%"},
      {"measurement": "inhibition", "setting": "[8]", "result": 81, "unit": "%"},
      {"measurement": "inhibition", "setting": "[9]", "result": 89, "unit": "%"},
      {"measurement": "concentration for >99% irreversible growth inhibition", "setting": "[2]", "result": 40, "unit": "µM"},
      {"measurement": "inhibition", "setting": "[10]", "result": 90, "unit": "%"}
    ]},
    {"smiles": "N/C(S)=N/N=C/c1ccccn1", "values": [
      {"measurement": "inhibition", "setting": "[11]", "result": 78, "unit": "%"},
      {"measurement": "IC50", "setting": "[12]", "result": 29, "unit": "µM"},
      {"measurement": "inhibition", "setting": "[13]", "result": 53, "unit": "%"},
      {"measurement": "Imax", "setting": "[14]", "result": 67, "unit": "µM"},
      {"measurement": "inhibition", "setting": "[15]", "result": 20, "unit": "%"},
      {"measurement": "inhibition", "setting": "[16]", "result": 17, "unit": "%"},
      {"measurement": "inhibition", "setting": "[17]", "result": 90, "unit": "%"},
      {"measurement": "inhibition", "setting": "[18]", "result": 56, "unit": "%"},
      {"measurement": "inhibition", "setting": "[19]", "result": 50, "unit": "%"},
      {"measurement": "inhibition", "setting": "[20]", "result": 95, "unit": "%"}
    ]},
    {"smiles": "C/C(=N\\N=C(\\N)S)c1cc2c3ccccc3nc-2c[nH]1", "values": [
      {"measurement": "IC50", "setting": "[1]", "result": 2.5, "unit": "µM"},
      {"measurement": "inhibition", "setting": "[21]", "result": 0.5, "unit": "%"},
      {"measurement": "inhibition", "setting": "[22]", "result": 0, "unit": "%"},
      {"measurement": "inhibition", "setting": "[23]", "result": 52, "unit": "%"},
      {"measurement": "inhibition", "setting": "[24]", "result": 36, "unit": "%"},
      {"measurement": "inhibition", "setting": "[25]", "result": 25, "unit": "%"},
      {"measurement": "inhibition", "setting": "[26]", "result": 99.6, "unit": "%"},
      {"measurement": "inhibition", "setting": "[27]", "result": 95, "unit": "%"},
      {"measurement": "inhibition", "setting": "[28]", "result": 36, "unit": "%"},
      {"measurement": "concentration for >99% irreversible growth inhibition", "setting": "[2]", "result": 17.5, "unit": "µM"},
      {"measurement": "inhibition", "setting": "[29]", "result": 68, "unit": "%"},
      {"measurement": "inhibition", "setting": "[30]", "result": 100, "unit": "%"},
      {"measurement": "inhibition", "setting": "[31]", "result": 98.7, "unit": "%"}
    ]}
  ]
}
